TAAR1 agonist: agonists of human TAAR1. 360,000 tested, 0.99% active. CHO RD-HGA16 TAAR1, Fluo-8 calcium fluorescence; vehicle wells 0%, saturating PEA agonist 100%. activation, % at 3 µM. Q96RJ0;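 active = activation above the mean activation of all test compounds in the run plus 3 SD, cut at about 38% in these data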
Target sequence (Q96RJ0 whole entry, looked up): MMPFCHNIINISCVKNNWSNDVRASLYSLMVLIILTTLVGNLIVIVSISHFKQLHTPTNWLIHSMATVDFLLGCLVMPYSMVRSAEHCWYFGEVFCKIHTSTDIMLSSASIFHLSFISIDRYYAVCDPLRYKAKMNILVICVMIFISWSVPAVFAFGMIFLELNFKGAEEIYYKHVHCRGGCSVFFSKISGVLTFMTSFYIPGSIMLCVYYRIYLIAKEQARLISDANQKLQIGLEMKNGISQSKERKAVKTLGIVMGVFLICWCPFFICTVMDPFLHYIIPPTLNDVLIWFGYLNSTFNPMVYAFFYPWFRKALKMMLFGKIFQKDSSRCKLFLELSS
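Signal – calcium-sensitive Fluo-8 signal, excitation 470-495, emission 515-575 nm · System – RD-HGA16 (CHO) cells co-expressing Gα16 and hTAAR1 · Incubation – 17-24 h seeding, 75 min 37 °C dye, 30 min RT · Compound dosing – 3 µM single concentration · Repeats – no replicates (n 1)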
TAAR1 antagonist: human TAAR1 antagonism. Q96RJ0. CHO RD-HGA16 TAAR1, Fluo-8 calcium fluorescence, antagonist. inhibition, % at 3 µM. 360,000 tested, 1.5% active. AID 624466;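 active = inhibition above a per-plate cutoff, the mean inhibition of test compounds on that plate plus 3 SD, cut at about 49% in these data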;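 note: 0% = DMSO plus EC80 beta-PEA response and 100% = DMSO alone without agonist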
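Assay system: RD-HGA16 CHO cells with stable hTAAR1 and Gα16 / Reagent: EC80 β-phenethylamine stimulus / Doses: 3 µM, single point / Timing: dye loading 75 min at 37 °C, then 30 min room temperature / Measured by: Fluo-8 intracellular calcium dye fluorescence, real-time kinetic reads / Controls: vehicle wells and EC80 agonist wells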
OX1R antag-1: blocks the human orexin 1 receptor. O43613. AID 485270. 330,000 tested, 1.8% active. inhibition, % at 6.6 µM. OX1R-expressing cells, FRET antagonist read-out; in the data active = inhibition mostly above about 38%, no sharp cut-off; inactive = mostly below about 40%;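 note: 0% = agonist challenge alone and 100% = reference antagonist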
Target sequence (O43613 whole entry, looked up): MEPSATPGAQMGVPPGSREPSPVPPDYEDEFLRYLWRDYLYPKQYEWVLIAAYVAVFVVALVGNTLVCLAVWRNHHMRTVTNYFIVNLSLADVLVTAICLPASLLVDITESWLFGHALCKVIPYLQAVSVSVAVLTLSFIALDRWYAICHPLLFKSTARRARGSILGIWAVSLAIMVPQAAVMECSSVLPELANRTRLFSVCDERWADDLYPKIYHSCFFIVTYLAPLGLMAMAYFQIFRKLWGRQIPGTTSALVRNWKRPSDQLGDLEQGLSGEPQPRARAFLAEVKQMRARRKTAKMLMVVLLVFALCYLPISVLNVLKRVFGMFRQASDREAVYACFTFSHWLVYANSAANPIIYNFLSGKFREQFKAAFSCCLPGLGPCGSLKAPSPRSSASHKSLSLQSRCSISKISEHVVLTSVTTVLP
OX1R antag-2: antagonists of human orexin 1 receptor; inhibition, % at 5 µM; AID 434989; 330,000 tested, 0.43% active; CHO/OX1R cells, Fluo-8 calcium fluorescence, orexin A; O43613;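 active = inhibition above its plate's threshold, mean inhibition of all tested compounds on the plate plus 3 SD, cut at about 37% in these data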;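 note: 0% = orexin A challenge wells and 100% = SB-334867-A antagonist wells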
CHO parental Ca: signal in parental CHO cells, OX1R antagonist counter-screen. parental CHO-K1, ATP-induced calcium, Fluo-8 fluorescence. inhibition, % at 5.6 µM. 330,000 tested, 0.63% active. AID 463079;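 active = inhibition above that plate's mean sample inhibition plus 3 SD, cut at about 26% in these data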;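 note: 0% = ATP-challenged DMSO wells and 100% = DMSO wells without ATP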
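Material: Parental CHO cells | Reagent: ATP | Compound dosing: Single nominal dose of 5.6 µM per compound | Detection: Intracellular calcium via Fluo-8 no-wash fluorescent dye | Read-out: % inhibition of ATP-induced calcium mobilization | Benchmarks: Low control ATP plus DMSO, high control DMSO only | Replicates: Singlicate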
NTR1 ag: agonists of human neurotensin receptor NTR1; P30989; NTR1-U2OS beta-arrestin-GFP spot imaging, agonist mode; activation, % at 20 µM; 330,000 tested, 0.17% active; AID 493036;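 active = activation at or above 40% of the spot to cytoplasm intensity ratio, with at least 20 cells analyzed; inconclusive = wells under 20 cells, flagged as cytotoxic or low count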;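 note: 0% = DMSO without peptide and 100% = 100 nM NTR1 peptide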
NTR1 ag conf: NTR1 (human) agonism, confirmed; NTR1-U2OS beta-arrestin-GFP translocation imaging; AID 504550; 480 tested, 38% active; activation, % at 20 µM; shares compounds with NTR1 ag;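 active = mean activation at 20 µM of at least 40%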;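 note: 0% = DMSO without peptide and 100% = 100 nM NTR1 peptide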
The depositor's hits bear a star; u = inconclusive; x = no result shown. A selection: hits, their analogues and other compounds. The true share with any hit is near 4%.

SMILES | TAAR1 agonist | TAAR1 antagonist | OX1R antag-1 | OX1R antag-2 | CHO parental Ca | NTR1 ag | NTR1 ag conf
O=C(NCCc1c[nH]c2ccccc12)OCCCCOC(=O)NCCc1c[nH]c2ccccc12 | 15.9 | 79.8* | 60.7* | 60.8* | 30.8 | 66.9* | 17.3
Oc1cc2c(cc1O)C(c1ccccc1)CNCC2 (stereo unspecified) | 21.9 | -26.4 | 7.8 | 7.4 | 2.8 | -1.3 | x
CCc1ccc(NC(=O)COc2ccc(/C=C(/C#N)c3nc4ccccc4[nH]3)cc2OC)cc1 | 10.3 | 12.8 | 16.5 | -0.7 | -4.6 | 52.2* | -1.0
CC(=O)Nc1cccc(C(=O)/C=C/c2ccc(Br)cc2)c1 | 23.2 | 6.7 | 8.6 | -30.1 | -11.4 | 47.6* | 72.6*
OC(CNCCc1ccc(C(F)(F)F)cc1)COc1ccc2ccccc2c1 (stereo unspecified) | 29.1 | 10.0 | -5.0 | 15.4 | 47.8* | 50.7* | 7.2
COc1ccc(C(C[N+](=O)[O-])c2c(C)[nH]n(-c3ccccc3)c2=O)cc1 (stereo unspecified) | 17.5 | -14.2 | 14.5 | -12.6 | -15.8 | 42.3* | 25.2
CCOC(=O)C1=C(CS(=O)(=O)c2ccc(C)cc2)NC(=O)NC1c1cc(OC)c(OC)c(OC)c1 (stereo unspecified) | -2.1 | -7.6 | 3.2 | -8.4 | -8.8 | 48.4* | -0.4
COc1ccc(C2O[C@@H](C)[C@@H]3C(=O)N4CCc5c([nH]c6ccccc56)[C@@H]4C[C@@H]3N2C)cc1 (stereo partly specified) | 0.2 | -11.9 | x | x | x | x | x
COc1cc(/C=C(/C#N)c2nc3ccccc3[nH]2)ccc1Oc1ncccc1[N+](=O)[O-] | 12.9 | 21.6 | 13.3 | -0.5 | -14.6 | 2.8 | x
COC(=O)c1cc(NC(=O)CN(c2cccc(OC)c2)S(=O)(=O)c2ccccc2)ccc1Cl | 6.8 | 39.7 | -3.2 | -42.3 | -22.3 | 2.7 | x
CC(=O)Nc1oc(-c2cccc3ccccc23)nc1C#N | 2.7 | 12.0 | 23.1 | -10.2 | -11.4 | 1.4 | x
Cc1cc(F)ccc1S(=O)(=O)N1CCCOC1CNC(=O)C(=O)NCCc1ccco1 (stereo unspecified) | 2.1 | -13.3 | x | x | x | x | x
N#CC1=C(N)NC(SCC(=O)Nc2ccccc2)=C(C#N)C12CCCC2 | 24.9 | 47.3 | 14.4 | 3.1 | 6.6 | 0.9 | x
O=C(NCc1cccc(C(F)(F)F)c1)c1cc(-c2ccccc2)nn1CC1CC(c2cccnc2)=NO1 (stereo unspecified) | 17.6 | 32.2 | 17.1 | -23.6 | 11.4 | -0.6 | x
CCN(c1ccccc1)S(=O)(=O)c1ccc(Cl)c(NC(=O)CN2C(=O)NC3(CCCC3)C2=O)c1 | 0.3 | -1.7 | 25.4 | -27.1 | -18.9 | 0.7 | x
N=c1c(C(=O)NCCc2ccccc2)cc2c(=O)n3ccccc3nc2n1Cc1ccco1 | -2.2 | -11.7 | 22.8 | -34.2 | -30.2 | 43.4* | 6.2
CCOc1cccc(/C=C/c2ccc3cccc(O)c3n2)c1OC | 1.9 | 36.9 | 8.9 | 27.7 | 47.8* | 78.7* | 5.6
CC(CCc1ccccc1)NC(=O)COC(=O)c1ccc(S(C)(=O)=O)c([N+](=O)[O-])c1 (stereo unspecified) | 6.0 | 19.6 | 69.4* | 5.7 | 18.3 | 42.3* | 78.7*
CC1(C)OC(=O)C2=C(CC(CCc3ccccc3)OC2CCc2ccccc2)O1 (stereo unspecified) | 0.4 | 12.2 | x | x | x | x | x
COCCCOc1cc(NCc2ccccc2)c2ncn(C(C)C)c2c1 | 14.7 | -9.4 | 13.7 | -22.5 | -19.3 | 2.1 | x
O=C(Nc1cccc(S(=O)(=O)N2CCCCC2)c1)c1ccc2c(=O)n3c(nc2c1)CCCCC3 | 9.8 | 60.8* | 20.4 | -19.5 | -3.5 | 42.7* | 26.0
CCOC(=O)N1CCN(CC(O)COc2ccccc2C(C)C)CC1 (stereo unspecified) | 7.1 | 8.4 | 10.6 | -24.1 | -26.8 | 1.5 | x
Cc1cc(C)n(-c2nc(Nc3ccccc3C)nc(-n3nc(C)cc3C)n2)n1 | 39.1* | 87.5* | 14.4 | 26.9 | 25.7 | 48.1* | 70.7*
O=C(CN(C(=O)c1ccc(Cl)cc1)N1C(=O)C2CCCCC2C1=O)c1ccc(Cl)cc1 (stereo unspecified) | 1.2 | -5.1 | 6.5 | -14.8 | -8.3 | 51.9* | 46.9*
CCOC(=O)N(C)[C@H]1C[C@H]2c3[nH]c4c(-c5ccccc5)cccc4c3CCN2C(=O)[C@H]1[C@H](C)O | 3.1 | 13.1 | x | x | x | x | x
SMILES | TAAR1 agonist | TAAR1 antagonist | OX1R antag-1 | OX1R antag-2 | CHO parental Ca | NTR1 ag | NTR1 ag conf
COC(=O)[C@]12C[C@H](CC(=O)NCC3CCCCC3)C(=O)N(Cc3ccc4c(c3)OCO4)C1=C[C@H](C(C)(C)C)O[C@@H]2C | -0.9 | -21.5 | x | x | x | x | x
O=C(C(=O)N1CCCCCC1)c1c[nH]c2ccccc12 | 2.7 | -10.0 | x | x | x | -0.6 | x
CCOC(=O)c1cc(-c2ccc(/C=C3/C(=O)N(c4ccc(C(=O)O)cc4)N=C3C)o2)ccc1Cl | 2.0 | -20.3 | 14.2 | -4.0 | -4.2 | 56.4* | 46.7*
COc1cc(/C=C2\C(=O)ON=C2c2ccc(Cl)cc2)ccc1O | 5.4 | 8.7 | 13.1 | 0.0 | 0.8 | 48.6* | 80.8*
O=C(CSc1nc2ccc([N+](=O)[O-])cc2[nH]1)c1ccc2ccccc2c1 | 6.5 | 52.4* | 34.0 | -19.2 | 0.7 | 44.0* | 2.7
Cc1ccccc1S(=O)(=O)N1CCCc2nc(-c3ccc(Br)cc3)ccc21 | 0.0 | -32.6 | x | x | x | x | x
CCNC(=S)N1CCN(c2ccc([N+](=O)[O-])cc2)CC1 | 11.6 | -1.6 | 47.0 | -20.3 | -4.6 | 1.1 | x
Cc1ccccc1C(=O)N1CCc2cc(-c3csc(NC(=O)CN4CCCC4)n3)ccc21 | 6.7 | 11.2 | 15.9 | -9.1 | 7.7 | 54.2* | 4.3
CCOc1ccccc1NC(=O)N1CCCc2ccccc21 | -2.8 | -30.0 | x | x | x | 1.6 | x
CC(=O)c1c(C)[nH]c(C(=O)COC(=O)c2cc(C)oc2C)c1C | 8.2 | 16.3 | 14.7 | 18.0 | -4.6 | -2.0 | x
CCSc1ccc2c(c1)N(CCCN1CCN(C)CC1)c1ccccc1S2 | 11.6 | 34.7 | 3.4 | -19.3 | 10.6 | 43.4* | 9.2
CC1=NOC(=O)/C1=C\c1ccc(-c2cc(Cl)ccc2Cl)o1 | 10.2 | 11.2 | 45.0 | 9.3 | 13.8 | 44.1* | 65.2*
CCCCCc1c2c(cc(O)c1C(=O)O)OC(=O)c1cc(C(=O)CCCC)c(OC)cc1O2 | -0.5 | 22.1 | 14.4 | -3.1 | -7.0 | 47.8* | 11.9
COc1cccc(-c2nc(NC(C)C)c3ccccc3n2)c1O | 8.9 | 36.9 | 27.6 | -38.4 | -24.0 | 63.5* | -3.0
CN(C(=O)CSc1ncnc2c(-c3cccs3)nsc12)C1CCCCC1 | -1.2 | 6.2 | x | x | x | x | x
CCOC(=O)c1ccc(NC(=O)c2ccc(C)c(S(=O)(=O)N3CCOCC3)c2)cc1 | 25.4 | 80.4* | 40.4 | 4.8 | 10.8 | 52.2* | 69.8*

Compound activity as filed in PubChem BioAssay.
